Experimental data as given in PubChem BioAssay.
Calls of active or inactive are those of the source.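 The calls were made as follows, unless noted: active = mean duplicate potentiation above the buffer control mean plus 5 SD of buffer wells; inactive = the rest.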

Tests used:
[1] = thallium flux activation in parental CHO cells, counter-screen for KCNQ1 potentiator project (AID 493006;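 active = duplicate-averaged activation above buffer control mean plus 5 SD of those controls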); conditions: parental CHO-K1 cells, FluxOR thallium flux, at 10 µM; hits give high values
How it was run: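 Assay system: Untransfected host CHO-K1 cells with FluxOR thallium dye | Probe or stimulus: Potassium/thallium depolarization pulse | Schedule: Overnight 37 °C plating, 90 min RT dye, 20 min compound | Detection: Kinetic thallium-flux fluorescence | Read-out: Max-minus-min fluorescence over baseline, percent of buffer-to-R-L3 span | Benchmarks: Low control buffer, high control R-L3 activator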

[2] = molecular target: Potassium voltage-gated channel subfamily KQT member 1 (Homo sapiens) (UniProt P51787); assay: KCNQ1 potassium channel potentiators, confirmation, FluxOR thallium flux, CHO cells, duplicates (AID 493007;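 active = potentiation averaged over duplicate wells exceeding buffer-only control mean by more than 3 SD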;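 as to outcome: cells depolarized by a potassium plus thallium sulfate stimulus after compound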); conditions: KCNQ1 cell line, FluxOR thallium flux fluorescence, at 10 µM; hits give high values, % of reference activator effect, buffer zero
How it was run: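 Material: KCNQ1-expressing CHO cell line; Incubation: FluxOR dye loading 90 min, compound exposure 20 min, room temperature; Detection: FluxOR Tl+ flux fluorescence, 10 s baseline plus 110 s recording; Read-out: percent activation between buffer and R-L3 responses; Control set: buffer-only wells as 0% and R-L3 activator as 100%; Replication: duplicate wells per compound.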

[3] = molecular target: Potassium voltage-gated channel subfamily KQT member 2 (Rattus norvegicus) (UniProt O88943); assay: rat KCNQ2 channel potentiation, selectivity assay for KCNQ1 potentiator project, KCNQ2-CHO-K1 cells (AID 493009); conditions: FluxOR thallium flux fluorescence, at 10 µM; hits give high values, scaled: buffer 0, activator control 100;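 also: assay conditions were tuned for KCNQ1 rather than KCNQ2 modulators; signal is max minus min fluorescence divided by baseline after thallium stimulus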
[4] = molecular target: Potassium voltage-gated channel subfamily KQT member 1 (Homo sapiens) (UniProt P51787); assay: KCNQ1 channel current potentiators, confirmation, orthogonal assay for KCNQ1 potentiator project, IonWorks patch clamp, KCNQ1-CHO cells (AID 493184;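 active = current rise at least 3 SD above the untreated control mean in each of two repeat wells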); conditions: automated patch clamp current, at 10 µM; hits give high values
How it was run: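 assay system = KCNQ1-expressing CHO cells | medium = external bath solution at pH 7.4 | probe or stimulus = 2,000 ms depolarization, -90 to +40 mV | compound dosing = 10 µM final, single point | measured by = automated voltage clamp, amphotericin B perforated patch | measure = percent current increase versus pre-compound level | replication = duplicates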

Potassium voltage-gated channel subfamily KQT member 1 (Homo sapiens), sequence (P51787 whole entry, looked up): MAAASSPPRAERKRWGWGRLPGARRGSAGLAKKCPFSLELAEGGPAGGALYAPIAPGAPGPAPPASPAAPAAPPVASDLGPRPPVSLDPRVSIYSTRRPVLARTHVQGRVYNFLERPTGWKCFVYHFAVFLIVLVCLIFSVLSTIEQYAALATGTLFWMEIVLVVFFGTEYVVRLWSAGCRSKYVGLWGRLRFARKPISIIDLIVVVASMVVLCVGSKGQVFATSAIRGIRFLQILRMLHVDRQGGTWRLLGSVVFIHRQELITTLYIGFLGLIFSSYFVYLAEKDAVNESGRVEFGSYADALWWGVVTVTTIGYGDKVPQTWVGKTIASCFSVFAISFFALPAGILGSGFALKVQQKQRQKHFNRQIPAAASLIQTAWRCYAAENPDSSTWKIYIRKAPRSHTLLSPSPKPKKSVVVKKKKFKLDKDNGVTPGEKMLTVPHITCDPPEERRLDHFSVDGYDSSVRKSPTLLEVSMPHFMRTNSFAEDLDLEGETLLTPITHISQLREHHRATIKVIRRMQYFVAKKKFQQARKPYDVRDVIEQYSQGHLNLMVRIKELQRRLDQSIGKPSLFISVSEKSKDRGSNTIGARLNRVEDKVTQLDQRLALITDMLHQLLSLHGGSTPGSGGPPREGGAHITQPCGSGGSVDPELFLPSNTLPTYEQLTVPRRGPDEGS
Potassium voltage-gated channel subfamily KQT member 2 (Rattus norvegicus), sequence (O88943 whole entry, looked up): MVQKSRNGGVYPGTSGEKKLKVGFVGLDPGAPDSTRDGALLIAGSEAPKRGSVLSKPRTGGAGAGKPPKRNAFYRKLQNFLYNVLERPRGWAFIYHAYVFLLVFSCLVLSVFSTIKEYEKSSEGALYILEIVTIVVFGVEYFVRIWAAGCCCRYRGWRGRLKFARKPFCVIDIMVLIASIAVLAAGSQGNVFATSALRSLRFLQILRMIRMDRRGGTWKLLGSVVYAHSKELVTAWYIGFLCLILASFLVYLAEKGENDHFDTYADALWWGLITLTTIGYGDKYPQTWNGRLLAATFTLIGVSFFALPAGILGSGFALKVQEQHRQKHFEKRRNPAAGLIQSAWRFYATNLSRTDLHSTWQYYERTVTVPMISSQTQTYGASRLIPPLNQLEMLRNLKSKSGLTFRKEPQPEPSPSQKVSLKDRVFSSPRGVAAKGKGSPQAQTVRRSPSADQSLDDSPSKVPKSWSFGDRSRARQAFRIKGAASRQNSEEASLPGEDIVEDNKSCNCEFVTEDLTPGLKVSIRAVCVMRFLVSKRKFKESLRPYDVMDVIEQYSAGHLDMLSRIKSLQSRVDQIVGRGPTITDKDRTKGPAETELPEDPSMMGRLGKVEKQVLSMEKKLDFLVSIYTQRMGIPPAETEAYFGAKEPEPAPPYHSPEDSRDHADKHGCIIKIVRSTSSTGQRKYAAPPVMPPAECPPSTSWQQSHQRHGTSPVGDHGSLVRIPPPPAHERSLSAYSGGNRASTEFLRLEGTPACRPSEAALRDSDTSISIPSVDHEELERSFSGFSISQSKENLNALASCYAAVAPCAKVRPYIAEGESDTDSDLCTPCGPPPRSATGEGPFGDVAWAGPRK

C=C[C@@]1(C)CC(=O)[C@]2(O)[C@@]3(C)[C@@H](O)CCC(C)(C)[C@@H]3[C@H](OC(C)=O)[C@H](O)[C@@]2(C)O1
inactive: outcome [1] | outcome [2] | outcome [3] | outcome [4]

Cc1cc(C)cc(NC(=O)C(Sc2ncnc3ccccc23)c2ccccc2)c1 (stereo not given)
inactive: outcome [1] | outcome [2] | outcome [3] | outcome [4]

CCc1ccc(CNC(=O)CCn2nc(C)c3c(C)n(-c4ccccc4)nc3c2=O)cc1
inactive: outcome [1] | outcome [2] | outcome [3] | outcome [4]

COc1cccc(N(C(=O)Cn2nnc(-c3ccc(C)o3)n2)C(C(=O)NC2CCCC2)c2ccncc2)c1 (stereo not given)
inactive: outcome [1] | outcome [2] | outcome [3] | outcome [4]

COc1ccc(NC(=S)N2CCC(C(O)(c3ccccc3)c3ccccc3)CC2)cc1
inactive: outcome [1] | outcome [2] | outcome [4]
active: potentiation [3] 186%

Cc1ccccc1OC(=O)n1c(=S)oc2cc(Cl)ccc21
active: activation [1] 152% | potentiation [3] 157%
inactive: outcome [2] | outcome [4]

CCOC(=O)C(C)Oc1cccc2c(=O)n(CC(=O)NCc3ccc4c(c3)OCO4)ccc12 (stereo not given)
inactive: outcome [1] | outcome [2] | outcome [3] | outcome [4]

Oc1[nH]c2c(Cl)cc(Cl)cc2c1N=NC(=S)NCC1CCCO1 (stereo not given)
inactive: outcome [4]
active: activation [1] 346% | potentiation [2] 277% | potentiation [3] 454%

CCOC(=O)c1ccc(N2C(=O)c3n[nH]c(C)c3C2c2ccccn2)cc1 (stereo not given)
inactive: outcome [1] | outcome [2] | outcome [3] | outcome [4]

CCC(CC)C(=O)Nc1cc([N+](=O)[O-])ccc1Cl
inactive: outcome [1] | outcome [2] | outcome [3] | outcome [4]

CSc1nc2sc3c(c2c(=S)[nH]1)CC(C)(C)OC3
inactive: outcome [4]
active: activation [1] 528% | potentiation [2] 298% | potentiation [3] 652%

CCOC(=O)Cn1c2ccccc2c2nc3ccccc3nc21
inactive: outcome [1] | outcome [2] | outcome [3] | outcome [4]

CCOC(=O)C(=Cc1cc(=O)c(OC)co1)C(=O)OCC
inactive: outcome [1] | outcome [2] | outcome [3] | outcome [4]

C[C@@H](NC(=O)[C@@H]1Cc2ccccc2CN1)C(=O)NC1CCCC1
inactive: outcome [1] | outcome [2] | outcome [3] | outcome [4]

COCCOC(=O)N/C=C\c1nc2ccccc2c(=O)[nH]1
inactive: outcome [1] | outcome [2] | outcome [3] | outcome [4]

Cc1ccc(C(=O)OCC(=O)Nc2sc3c(c2C#N)CCCC3)cc1NC(=O)c1ccco1
inactive: outcome [1] | outcome [2] | outcome [3] | outcome [4]

Cc1cccc(NC(=S)NNC(=O)c2cc3c(s2)CCC(C)C3)c1C (stereo not given)
inactive: outcome [4]
active: activation [1] 192% | potentiation [2] 55.5% | potentiation [3] 264%

Cc1ccc(OCc2n[nH]c(=S)n2-c2ccc(Br)cc2)cc1
inactive: outcome [1] | outcome [4]
active: potentiation [2] 22.5% | potentiation [3] 146%

CC(Sc1nnnn1-c1ccc(O)cc1)C(=O)NC1CCCCC1C (stereo not given)
inactive: outcome [1] | outcome [2] | outcome [3] | outcome [4]

COC(=O)c1ccc(N2CCN(S(=O)(=O)c3ccc(Br)cc3)CC2)c([N+](=O)[O-])c1
inactive: outcome [1] | outcome [2] | outcome [3] | outcome [4]

COc1ccc(C(=O)N2CCC(N3CCN(c4ccccc4)CC3)CC2)cc1
inactive: outcome [1] | outcome [2] | outcome [3] | outcome [4]

CCCNC1=CC(=O)CC(C)(C)C1
inactive: outcome [1] | outcome [2] | outcome [3] | outcome [4]

C/C(=N\NC(=S)Nc1ccc(C)cc1)c1cc2ccccc2o1
active: potentiation [2] 97% | potentiation [3] 169%
inactive: outcome [1] | outcome [4]

Cc1cc2n(n1)SC(Nc1ccc(F)c(Cl)c1)N2 (stereo not given)
inactive: outcome [1] | outcome [2] | outcome [3] | outcome [4]

Fc1ccc(NC(=S)N/N=C/c2ccc(F)c(F)c2)c(F)c1
inactive: outcome [1] | outcome [2] | outcome [3] | outcome [4]

COC(=O)c1c(NC(=O)c2ccccc2)sc(C(=O)c2ccccc2)c1C
inactive: outcome [1] | outcome [2] | outcome [3] | outcome [4]

Cc1ccc(C(=O)CC(=O)COc2ccc(Cl)cc2)cc1
active: potentiation [2] 184% | potentiation [3] 252%
inactive: outcome [1] | outcome [4]

Nc1nc(COc2ccccc2C=O)nc(Nc2ccccc2)n1
inactive: outcome [1] | outcome [2] | outcome [3] | outcome [4]

Cc1ccc(C(=O)CC(=O)COc2ccc(Cl)cc2C)cc1
active: potentiation [2] 180% | potentiation [3] 209%
inactive: outcome [1] | outcome [4]

CC(Oc1ccc(Cl)cc1Cl)C(=O)NC(=S)N1CCc2ccccc21 (stereo not given)
inactive: outcome [4]
active: activation [1] 151% | potentiation [2] 120% | potentiation [3] 172%
